Experimental data published in ChEMBL document CHEMBL5120861, “Short peptide pharmacophores developed from protein phosphatase-1 disrupting peptides (PDPs)” (Bioorg Med Chem, 2022).
The source made the active and inactive calls. The rule behind the calls is not given here. Where a SMILES comes first, the peptide text is derived from it. [ ]: non-standard residue; d: D form. 1Nal = N[C@@H](Cc1cccc2ccccc12)C(=O)O; 2Nal = N[C@@H](Cc1ccc2ccccc2c1)C(=O)O; NMeR = CN[C@@H](CCCNC(=N)N)C(=O)O; NMeF = CN[C@@H](Cc1ccccc1)C(=O)O; hArg = N=C(N)NCCCC[C@H](N)C(=O)O; β3hR = N=C(N)NCCC[C@H](N)CC(=O)O; Cha = N[C@@H](CC1CCCCC1)C(=O)O; Gly(cPr) = N[C@H](C(=O)O)C1CC1; β3hK = NCCCC[C@H](N)CC(=O)O; Orn = NCCC[C@H](N)C(=O)O

Key:
[1] = (§1) Disruption of PP1 holoenzyme (unknown origin) interaction with protein inhibitor 2 assessed as increase in PP1 phosphatase activity by measuring increase in fluorescence using DiFMUP as substrate enzyme preincubated with I2 for ten mins followed by compound treatment for 20 mins followed by substrate addition by fluorescence based analysis; parameters: species or system Homo sapiens
Homo sapiens = organism: Homo sapiens; experiment: as §1, with “as substrate at 500 uM enzyme preincubated” for “as substrate enzyme preincubated”
HeLa = experiment: Induction of calcium release in human HeLa cells and measured for 30 mins by fluorescent Ca2+-indicator dye Fluo-4 based fluorescence microscopy; format: functional, cell-based
Method in brief: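 HeLa Kyoto cells in low-glucose DMEM, 10% FBS, seeded day before to ~80% confluency; loaded with 0.5 μM Fluo-4 in HEPES imaging buffer pH 7.4 (1.2 mM CaCl2) 30 min rt, washed; confocal imaging ex 488/em 516 nm, 2 min baseline, compound added, recorded 30 min; responder cells counted. Calcium-free variant: CaCl2 omitted, 250 μM EGTA.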

Molecule	EC50 [1] [µM]	other results
CC(C)[C@H](NC(=O)[C@@H](N)CCCNC(=N)N)C(=O)N[C@@H](Cc1c[nH]c2ccccc12)C(=O)N[C@@H](Cc1ccccc1)C(=O)O (H-RVWF-OH)	104	–
CC(C)[C@@H](NC(=O)[C@@H](Cc1cnc[nH]1)NC(=O)[C@H](N)Cc1ccccc1)C(=O)N[C@H](CCCNC(=N)N)C(=O)O	–	Activity (Homo sapiens): Active
CC(C)[C@H](NC(=O)[C@@H](N)CCCNC(=N)N)C(=O)N[C@@H](Cc1ccc(O)cc1)C(=O)N[C@@H](Cc1ccccc1)C(=O)O (H-RVYF-OH)	–	Activity (Homo sapiens): Active
CC(C)[C@H](NC(=O)[C@H](CCCNC(=N)N)NC(=O)[C@@H](N)CCCN)C(=O)N[C@@H](Cc1c[nH]cn1)C(=O)N[C@@H](Cc1ccccc1)C(N)=O (H-[Orn]RVHF-NH2)	4.1	Activity (HeLa): Active
CC(C)[C@H](NC(=O)[C@@H](N)CCCNC(=N)N)C(=O)N[C@@H](CCC(=O)O)C(=O)N[C@@H](Cc1ccccc1)C(=O)O (H-RVEF-OH)	–	Activity (Homo sapiens): Active
Ac-KRVHF-OH	3.2	–
CC[C@H](C)[C@H](NC(=O)[C@@H](NC(=O)[C@H](CCC(=O)O)NC(=O)[C@H](C)NC(=O)[C@H](C)NC(=O)[C@H](CCC(=O)O)NC(=O)[C@H](Cc1ccc(C(=O)c2ccccc2)cc1)NC(=O)[C@H](Cc1ccccc1)NC(=O)[C@@H](NC(=O)[C@@H](NC(=O)[C@H](CCCNC(=N)N)NC(=O)[C@H](C)NC(=O)[C@H](CC(N)=O)NC(=O)[C@H](CCCCN)NC(=O)[C@H](CCCNC(=N)N)NC(=O)[C@H](CCCCN)NC(=O)[C@H](CCCNC(=N)N)NC(=O)[C@H](CCCCN)NC(=O)[C@@H]1CCCN1C(=O)[C@H](CCCNC(=N)N)NC(=O)[C@H](CCCCN)NC(=O)[C@H](CCCNC(=N)N)NC(=O)[C@H](CCCNC(=N)N)NC(C)=O)C(C)C)[C@H](C)O)[C@@H](C)CC)C(N)=O	0.233	–
CC(C)[C@H](NC(=O)[C@H](CCCNC(=N)N)NC(=O)[C@@H](N)CCCCN)C(=O)N[C@@H](Cc1c[nH]cn1)C(=O)N[C@@H](Cc1ccc2ccccc2c1)C(N)=O (H-KRVH[2Nal]-NH2)	1.5	–
CC(C)[C@@H](NC(=O)[C@@H](N)CCCNC(=N)N)C(=O)N[C@H](C(=O)N[C@@H](Cc1ccccc1)C(=O)O)[C@@H](C)O (H-R[dV]TF-OH)	> 500	–
CC(C)[C@@H](NC(=O)[C@H](NC(=O)[C@H](N)Cc1ccccc1)[C@H](C)O)C(=O)N[C@H](CCCNC(=N)N)C(=O)O (H-[dF][dT][dV][dR]-OH)	> 500	–
H-KHVHF-NH2	24.6	–
CC(C)[C@H](NC(=O)[C@H](CCCNC(=N)N)NC(=O)C[C@@H](N)CCCNC(=N)N)C(=O)N[C@@H](Cc1cnc[nH]1)C(=O)N[C@@H](Cc1ccccc1)C(N)=O (H-[β3hR]RVHF-NH2)	3.2	Activity (HeLa): Active
H-KRVHF-OH	1.5	–
CC(C)[C@H](NC(=O)[C@H](N)CCCNC(=N)N)C(=O)N[C@H](C(=O)N[C@@H](Cc1ccccc1)C(=O)O)[C@@H](C)O (H-[dR]VTF-OH)	> 500	–
CC(C)[C@H](NC(=O)C[C@H](CCCNC(=N)N)NC(=O)[C@@H](N)CCCCN)C(=O)N[C@@H](Cc1c[nH]cn1)C(=O)N[C@@H](Cc1ccccc1)C(N)=O (H-K[β3hR]VHF-NH2)	204	–
CC(C)[C@H](NC(=O)[C@H](CCCNC(=N)N)NC(=O)[C@@H](N)CCCCN)C(=O)N[C@@H](Cc1cnc[nH]1)C(=O)N[C@@H](CC1CCCCC1)C(N)=O (H-KRVH[Cha]-NH2)	52.5	–
CC(=O)N[C@@H](CCCNC(=N)N)C(=O)N[C@H](C(=O)N[C@H](C(=O)N[C@@H](Cc1ccccc1)C(N)=O)[C@@H](C)O)C(C)C (Ac-RVTF-NH2)	85.7	–
CC(C)[C@H](NC(=O)[C@@H](N)CCCNC(=N)N)C(=O)N[C@@H](CC(N)=O)C(=O)N[C@@H](Cc1ccccc1)C(=O)O (H-RVNF-OH)	220	–
CC(C)[C@H](NC(=O)[C@@H](N)CCCNC(=N)N)C(=O)N[C@@H](CC(=O)O)C(=O)N[C@@H](Cc1ccccc1)C(=O)O (H-RVDF-OH)	> 500	–
CC(C)[C@H](NC(=O)[C@@H](N)CCCNC(=N)N)C(=O)N[C@@H](Cc1ccccc1)C(=O)N[C@@H](Cc1ccccc1)C(=O)O (H-RVFF-OH)	> 500	–
CC(C)[C@H](NC(=O)[C@H](CCCNC(=N)N)NC(=O)C[C@@H](N)CCCCN)C(=O)N[C@@H](Cc1c[nH]cn1)C(=O)N[C@@H](Cc1ccccc1)C(N)=O (H-[β3hK]RVHF-NH2)	9.8	–
CC(C)[C@H](NC(=O)[C@H](CCCNC(=N)N)NC(=O)[C@@H](N)CCCCN)C(=O)N[C@@H](Cc1c[nH]cn1)C(=O)N(C)[C@@H](Cc1ccccc1)C(N)=O (H-KRVH[NMeF]-NH2)	23.5	–
CC(C)[C@H](NC(=O)[C@H](N)CCCNC(=N)N)C(=O)N[C@H](C(=O)N[C@H](Cc1ccccc1)C(=O)O)[C@@H](C)O (H-[dR]VT[dF]-OH)	> 500	–
CC(C)[C@H](NC(=O)[C@@H](N)CCCNC(=N)N)C(=O)N[C@H](C(=O)N[C@@H](Cc1ccc(O)cc1)C(=O)O)[C@@H](C)O (H-RVTY-OH)	> 500	–
CC(C)[C@H](NC(=O)[C@@H](N)CCCNC(=N)N)C(=O)N[C@H](C(=O)N[C@@H](Cc1ccccc1)C(=O)O)[C@@H](C)O (H-RVTF-OH)	234	–

Molecule	EC50 [1] [µM]	other results
Ac-KRVHF-NH2	1.7	–
CC(C)[C@H](NC(=O)[C@@H](N)CCCCN)C(=O)N[C@H](C(=O)N[C@@H](Cc1ccccc1)C(=O)O)[C@@H](C)O (H-KVTF-OH)	> 500	–
N=C(N)NCCC[C@H](NC(=O)[C@@H](N)CCCCN)C(=O)N[C@H](C(=O)N[C@@H](Cc1c[nH]cn1)C(=O)N[C@@H](Cc1ccccc1)C(N)=O)C1CC1 (H-KR[Gly(cPr)]HF-NH2)	2.1	Activity (HeLa): Active
CC(C)[C@H](NC(=O)[C@H](CCCNC(=N)N)NC(=O)[C@@H](N)CCCCN)C(=O)N[C@@H](Cc1cnc[nH]1)C(=O)N[C@@H](Cc1cccc2ccccc12)C(N)=O (H-KRVH[1Nal]-NH2)	2.5	–
CC(C)[C@H](NC(=O)[C@@H](N)CCCNC(=N)N)C(=O)N[C@H](C(=O)N[C@@H](Cc1ccccc1)C(N)=O)[C@@H](C)O (H-RVTF-NH2)	101	–
CC(C)[C@H](NC(=O)[C@H](CCCNC(=N)N)NC(=O)[C@@H](N)CCCCNC(=N)N)C(=O)N[C@@H](Cc1cnc[nH]1)C(=O)N[C@@H](Cc1ccccc1)C(N)=O (H-[hArg]RVHF-NH2)	6.6	–
CC(C)[C@H](NC(=O)[C@H](CCCNC(=N)N)NC(=O)[C@H](N)CCCCN)C(=O)N[C@@H](Cc1cnc[nH]1)C(=O)N[C@@H](Cc1ccccc1)C(N)=O	2.6	–
CC(C)[C@H](NC(=O)[C@@H](N)CCCNC(=N)N)C(=O)NCC(=O)N[C@@H](Cc1ccccc1)C(=O)O (H-RVGF-OH)	–	Activity (Homo sapiens): Active
CC(C)[C@H](NC(=O)[C@@H](NC(=O)[C@@H](N)CCCNC(=N)N)C(C)C)C(=O)N[C@@H](Cc1ccccc1)C(=O)O (H-RVVF-OH)	–	Activity (Homo sapiens): Active
H-RRVHF-OH	2.7	–
CC(C)[C@H](NC(=O)[C@@H](N)CCCNC(=N)N)C(=O)N[C@H](C(=O)N[C@@H](Cc1c[nH]c2ccccc12)C(=O)O)[C@@H](C)O (H-RVTW-OH)	256	–
CC(C)[C@H](NC(=O)[C@@H](NC(=O)[C@@H](N)Cc1ccccc1)[C@@H](C)O)C(=O)N[C@@H](CCCNC(=N)N)C(=O)O (H-FTVR-OH)	> 500	–
CC(C)[C@H](NC(=O)[C@H](CCCCNC(=N)N)NC(=O)[C@@H](N)CCCCN)C(=O)N[C@@H](Cc1cnc[nH]1)C(=O)N[C@@H](Cc1ccccc1)C(N)=O (H-K[hArg]VHF-NH2)	1.7	Activity (HeLa; DDE = dose-dependent effect): Dde
CC(C)[C@H](NC(=O)[C@@H](N)CCCNC(=N)N)C(=O)N[C@@H](Cc1cnc[nH]1)C(=O)N[C@@H](Cc1ccccc1)C(=O)O (H-RVHF-OH)	69.7	–
CC(C)C[C@H](NC(=O)[C@@H](N)CCCNC(=N)N)C(=O)N[C@H](C(=O)N[C@@H](Cc1ccccc1)C(=O)O)[C@@H](C)O (H-RLTF-OH)	–	Activity (Homo sapiens): Active
CC[C@H](C)[C@H](NC(=O)[C@@H](N)CCCNC(=N)N)C(=O)N[C@H](C(=O)N[C@@H](Cc1ccccc1)C(=O)O)[C@@H](C)O (H-RITF-OH)	–	Activity (Homo sapiens): Active
CC(C)[C@H](NC(=O)[C@@H](N)CCCNC(=N)N)C(=O)N[C@@H](CCC(N)=O)C(=O)N[C@@H](Cc1ccccc1)C(=O)O (H-RVQF-OH)	224	–
CC(C)[C@H](NC(=O)[C@H](CCCNC(=N)N)N(C)C(=O)[C@@H](N)CCCCN)C(=O)N[C@@H](Cc1cnc[nH]1)C(=O)N[C@@H](Cc1ccccc1)C(N)=O (H-K[NMeR]VHF-NH2)	4.7	Activity (HeLa): Active
CC(C)[C@H](NC(=O)[C@@H](N)CCCNC(=N)N)C(=O)N[C@H](C(=O)N[C@H](Cc1ccccc1)C(=O)O)[C@@H](C)O (H-RVT[dF]-OH)	> 500	–
CC(C)[C@H](NC(=O)[C@@H](N)CCCNC(=N)N)C(=O)N[C@@H](CO)C(=O)N[C@@H](Cc1ccccc1)C(=O)O (H-RVSF-OH)	> 500	–
CC(=O)N[C@@H](CCCNC(=N)N)C(=O)N[C@H](C(=O)N[C@H](C(=O)N[C@@H](Cc1ccccc1)C(=O)O)[C@@H](C)O)C(C)C (Ac-RVTF-OH)	> 500	–
CC(C)[C@H](NC(=O)[C@@H](N)CCCNC(=N)N)C(=O)N[C@@H](CCCCN)C(=O)N[C@@H](Cc1ccccc1)C(=O)O (H-RVKF-OH)	249	–
CC(C)[C@H](NC(=O)[C@@H](N)CCCNC(=N)N)C(=O)N[C@@H](C(=O)N[C@@H](Cc1ccccc1)C(=O)O)[C@H](C)O (H-RV[dT]F-OH)	> 500	–
CC(C)[C@@H](NC(=O)[C@H](N)CCCNC(=N)N)C(=O)N[C@@H](C(=O)N[C@@H](Cc1ccccc1)C(=O)O)[C@H](C)O (H-[dR][dV][dT]F-OH)	> 500	–
